Calls of active or inactive are those of the source. The calls are words filed in the database; no cut-off is given here.
How the values were obtained:
[1] = molecular target: T1, Beta-adrenergic receptor kinase 1 (Homo sapiens) (UniProt P25098); assay: Inhibition of Beta-adrenergic receptor kinase 1 at 1 mM
T1 sequence (whole entry): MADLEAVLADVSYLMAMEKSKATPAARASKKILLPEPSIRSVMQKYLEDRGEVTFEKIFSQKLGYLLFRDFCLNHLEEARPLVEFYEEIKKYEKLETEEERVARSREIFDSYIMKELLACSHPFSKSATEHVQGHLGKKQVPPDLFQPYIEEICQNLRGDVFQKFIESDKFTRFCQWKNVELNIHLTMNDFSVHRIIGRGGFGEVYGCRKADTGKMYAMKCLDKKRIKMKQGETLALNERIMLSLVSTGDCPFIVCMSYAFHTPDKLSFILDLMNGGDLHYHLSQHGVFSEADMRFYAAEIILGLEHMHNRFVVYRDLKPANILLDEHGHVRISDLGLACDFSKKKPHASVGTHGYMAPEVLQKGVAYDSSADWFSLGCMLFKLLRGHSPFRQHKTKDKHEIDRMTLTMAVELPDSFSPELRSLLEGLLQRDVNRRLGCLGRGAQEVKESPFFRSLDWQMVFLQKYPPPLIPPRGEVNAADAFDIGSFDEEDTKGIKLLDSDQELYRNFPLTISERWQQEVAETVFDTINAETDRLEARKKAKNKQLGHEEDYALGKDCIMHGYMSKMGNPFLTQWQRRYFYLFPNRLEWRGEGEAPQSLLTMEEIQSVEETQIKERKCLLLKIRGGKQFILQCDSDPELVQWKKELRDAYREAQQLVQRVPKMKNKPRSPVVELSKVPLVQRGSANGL
How it was run: (§1)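 Radiometric assay of βARK1 phosphorylating the intracellular C-terminal domain of human β2-adrenergic receptor (6.7 μM) with 10 mM [γ-32P]ATP (18.5 kBq). Stopped on ice water, then gel electrophoresis and imaging-plate readout of radioactivity. Inhibition % taken against control and background.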

[2] = molecular target: T1, Beta-adrenergic receptor kinase 1 (Homo sapiens); assay: Inhibition of Beta-adrenergic receptor kinase 1 at 1 mM (Inactive); how it was run: as §1
[3] = molecular target: cAMP-dependent protein kinase (PKA) (Homo sapiens) (UniProt P22694+P17612+P22612); assay: Inhibition of Protein kinase A (PKA) at 1 mM; assay type: functional
How it was run: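 Colorimetric kit assay of PKA (final 87 units/μL) with dye-linked kemptide substrate (LRRASLG). Incubated 30 min at 30 °C. Phosphorylated substrate captured on affinity membrane, eluted, read at OD 570 nm. PKI5-24 was the positive control.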

[4] = molecular target: T2, Beta-adrenergic receptor kinase 1 (Homo sapiens, UniProt P25098); assay: Inhibition of Beta-adrenergic receptor kinase 1; how it was run: as §1
T2 sequence (P25098 whole entry): T1 sequence (whole entry)

| Structure (SMILES) | inhibition [1] | inhibition [2] | further results |
| --- | --- | --- | --- |
| O=C1C(O)=C(O)O[C@H]1C1COC2(CCCCC2)O1 (stereo not given in full) | 20.4% | – | – |
| Cc1csc(-c2nc(-c3ccc(Cl)cc3)no2)c1Cl | – | inactive | – |
| CC(=O)CC(=O)Nc1cc(C(C)(C)C)sc1C(N)=O | 37.3% | – | – |
| Clc1ccc(-c2csc(Nc3ccccc3)n2)cc1 | – | inactive | – |
| CCCCCCCCCCCCCCCCN(C)c1ccc(S(C)(=O)=O)cc1N | – | inactive | – |
| O=[N+]([O-])c1ccccc1/N=C/c1ccc2c(c1)OCO2 | – | inactive | – |
| COC(=O)c1ccc(/C=C/c2ccc([N+](=O)[O-])o2)o1 | 88.4% | – | inhibition [3]: 1.8%; IC50 [4]: 126 µM |
| CC(C)Sc1nc2sccn2c1/C=N/OCc1c(Cl)cccc1Cl | – | inactive | – |
| Oc1nnc(Cc2ccc(-c3ccccc3Cl)o2)c2ccccc12 | 67.3% | – | – |
| COc1ccc(/C=N/c2ccc(O)cc2)cc1 | – | inactive | – |
| C/C(CCS(=O)(=O)c1ccccc1)=N\OC/C=C/Cl | – | inactive | – |
| NC(=O)c1ncn([C@@H]2O[C@@H](CO)[C@H](O)[C@@H]2O)n1 | 0% | – | – |

More lines, main results first:

| inhibition [1] | inhibition [2] | Structure (SMILES) | further results |
| --- | --- | --- | --- |
| 20.1% | – | CCOC(=O)c1cnc2c(C(F)(F)F)cccc2c1O | – |
| 28.8% | – | COC(=O)c1sccc1Oc1ccc(C(F)(F)F)cc1NC=C(C#N)C#N | – |
| – | inactive | O=C(Nc1ccc(F)c([N+](=O)[O-])c1)Nc1cccc2c(O)cccc12 | – |
| 52.7% | – | CCC(=O)n1nc2c(c1C(C)(C)C)C(=O)c1ccccc1-2 | inhibition [3]: -2.2%; IC50 [4]: 563 µM |
| 0% | – | O=C1C(O)=C(O)O[C@@H]1C1COC2(CCCCC2)O1 (stereo not given in full) | – |
| 0% | – | CC(C)COC(=O)CSc1nc2c(c(=O)[nH]c(=O)n2C)n1C | – |
| 24.2% | – | Nc1nc(O)c2ncn([C@H]3O[C@@H]4COP(=O)(O)O[C@H]4[C@H]3O)c2n1 | – |
| 26.5% | – | Cc1ccc(Cl)cc1NCN1C(=O)CNC1=S | – |
| 37.7% | – | O=C(NCc1ccco1)c1ccc([N+](=O)[O-])o1 | – |
